Data: ChEMBL document CHEMBL4270615, “Design, synthesis and biological evaluation of novel thiazolidinedione derivatives as irreversible allosteric IKK-β modulators” (Eur J Med Chem, 2018)

How the values were obtained:
[1] = target: T1, Inhibitor of nuclear factor kappa-B kinase subunit beta (Homo sapiens) (UniProt O14920); experiment: Inhibition of IKKbeta (unknown origin) at 10 uM using IkappaBalpha-derived 5FAMGRHDSGLDSMK-NH2 as substrate preincubated for 10 mins followed by substrate addition measured after 2 hrs by IMAP based TR-FRET assay relative to control
T1 sequence (whole entry): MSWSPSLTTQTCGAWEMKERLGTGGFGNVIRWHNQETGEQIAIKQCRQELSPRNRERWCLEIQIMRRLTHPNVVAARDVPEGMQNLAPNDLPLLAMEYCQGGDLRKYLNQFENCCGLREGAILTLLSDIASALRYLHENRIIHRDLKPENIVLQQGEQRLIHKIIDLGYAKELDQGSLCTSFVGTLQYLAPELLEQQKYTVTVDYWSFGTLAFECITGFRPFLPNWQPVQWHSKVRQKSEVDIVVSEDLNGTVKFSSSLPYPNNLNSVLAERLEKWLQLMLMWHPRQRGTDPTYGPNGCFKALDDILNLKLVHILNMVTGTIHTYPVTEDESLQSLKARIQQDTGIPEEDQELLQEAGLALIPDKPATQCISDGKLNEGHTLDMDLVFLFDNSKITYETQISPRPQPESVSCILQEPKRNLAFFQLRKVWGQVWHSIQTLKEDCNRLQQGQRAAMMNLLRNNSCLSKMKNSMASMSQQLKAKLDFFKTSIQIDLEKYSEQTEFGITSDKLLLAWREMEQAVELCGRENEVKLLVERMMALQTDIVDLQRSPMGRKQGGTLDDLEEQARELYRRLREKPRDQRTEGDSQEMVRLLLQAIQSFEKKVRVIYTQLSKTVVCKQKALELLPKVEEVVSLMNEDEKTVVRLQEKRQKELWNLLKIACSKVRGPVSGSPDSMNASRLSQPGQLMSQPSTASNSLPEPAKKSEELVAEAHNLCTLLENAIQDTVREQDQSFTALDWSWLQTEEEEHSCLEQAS
How it was run: (§1)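 Recombinant IKK2 at 0.5 µg/mL in 10 mM Tris-HCl pH 7.2, 10 mM MgCl2, 0.05% NaN3, 1 mM DTT, 0.01% Tween-20. Compound preincubated with enzyme for 10 min, then 1 μM 5-FAM IκBα peptide and 3 μM ATP added; reaction at room temperature for 2 h. IMAP binding reagent (1:600) plus terbium donor (1:400) added 15 h before the TR-FRET read. Percent inhibition measured at 10 µM.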

[2] = target: T2, Inhibitor of nuclear factor kappa-B kinase subunit beta (Homo sapiens, UniProt O14920); experiment: Inhibition of IKKbeta (unknown origin) using IkappaBalpha-derived 5FAMGRHDSGLDSMK-NH2 as substrate preincubated for 10 mins followed by substrate addition measured after 2 hrs by IMAP based TR-FRET assay; how it was run: as §1
T2 sequence (O14920 whole entry): T1 sequence (whole entry)

[3] = target: hERG (KCNH2) (Homo sapiens, UniProt Q12809); experiment: Inhibition of human ERG expressed in CHOK1 cells assessed as reduction in tail current at 100 uM and -80 holding potential after 100 to 200 secs by whole cell automated patch-clamp electrophysiology assay relative to control; type: ADME, cell-based; conditions: CHO-K1 cells expressing human ERG
How it was run: (§2)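 CHO-K1 Tet-On hERG cells, with expression induced by doxycycline 5 μg/ml, recorded 20–32 h after induction. Whole-cell automated patch clamp used intracellular solution of 50 KCl, 60 KF, 10 NaCl, 2 MgCl2, 20 EGTA, 10 HEPES pH 7.2 (mM) and extracellular solution of 140 NaCl, 4 KCl, 2 CaCl2, 1 MgCl2, 5 glucose, 10 HEPES pH 7.4. Compound perfused for 100–200 s until tail-current block reached equilibrium. Percent inhibition taken at 100 μM.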

[4] = test system: hERG (KCNH2) versus IKKbeta; experiment: Safety index, ratio of compound IC50 for human ERG expressed in CHOK1 cells to IC50 for IKKbeta (unknown origin); type: toxicity, cell-based; conditions: CHO-K1 cells expressing human ERG, read-out: Ratio IC50
How it was run: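 Safety index calculated as hERG IC50 divided by IKK-β IC50.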

[5] = target: Voltage-gated inwardly rectifying potassium channel KCNH2 (Homo sapiens, UniProt Q12809); experiment: Inhibition of human ERG expressed in CHOK1 cells assessed as reduction in tail current at -80 holding potential after 100 to 200 secs by whole cell automated patch-clamp electrophysiology assay; type: ADME, cell-based; how it was run: as §2
[6] = target: T2, Inhibitor of nuclear factor kappa-B kinase subunit beta; experiment: Inhibition of human IKKbeta using IKKtide as substrate after 20 mins by [gamma-33P]-ATP based radiometric assay
[7] = Cytotoxicity against LPS-treated mouse RAW264.7 cells assessed as decrease in cell viability after 24 hrs by MTT assay; type: cell-based; conditions: LPS-treated RAW264.7 cells
How it was run: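 RAW 264.7 cells seeded at 1×10^5 cells/mL, grown overnight, then exposed to samples for 24 h, with or without 1 μg/ml LPS. MTT added from a 5 mg/mL PBS stock for 4 h at 37 °C. Formazan dissolved in DMSO and absorbance read at 540 nm. IC80 is the concentration lowering viability to 80% in the presence of LPS.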

[8] = test system: RAW264.7; experiment: Antiinflammatory activity against mouse RAW264.7 cells assessed as inhibition of LPS-induced TNFalpha production incubated for 1 hr followed by LPS addition measured after 24 hrs by ELISA; type: functional, cell-based
How it was run: (§3)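 RAW 264.7 macrophages (DMEM, 10% FBS, penicillin/streptomycin, 37 °C, 5% CO2) plated at 2×10^5 cells/mL and left overnight. Compounds at 1.5, 3 and 6 μM, or NS-398 as positive control, given for 1 h, then LPS (10 ng/mL) for 24 h. PGE2 and TNF-α in diluted culture medium quantified by ELISA. IC50 is the concentration halving the produced mediator.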

[9] = test system: RAW264.7; experiment: Antiinflammatory activity against mouse RAW264.7 cells assessed as inhibition of LPS-induced PGE2 production incubated for 1 hr followed by LPS addition measured after 24 hrs by ELISA; type: functional, cell-based; how it was run: as §3

hERG (KCNH2), sequence (Q12809 whole entry, the tested form may be a part): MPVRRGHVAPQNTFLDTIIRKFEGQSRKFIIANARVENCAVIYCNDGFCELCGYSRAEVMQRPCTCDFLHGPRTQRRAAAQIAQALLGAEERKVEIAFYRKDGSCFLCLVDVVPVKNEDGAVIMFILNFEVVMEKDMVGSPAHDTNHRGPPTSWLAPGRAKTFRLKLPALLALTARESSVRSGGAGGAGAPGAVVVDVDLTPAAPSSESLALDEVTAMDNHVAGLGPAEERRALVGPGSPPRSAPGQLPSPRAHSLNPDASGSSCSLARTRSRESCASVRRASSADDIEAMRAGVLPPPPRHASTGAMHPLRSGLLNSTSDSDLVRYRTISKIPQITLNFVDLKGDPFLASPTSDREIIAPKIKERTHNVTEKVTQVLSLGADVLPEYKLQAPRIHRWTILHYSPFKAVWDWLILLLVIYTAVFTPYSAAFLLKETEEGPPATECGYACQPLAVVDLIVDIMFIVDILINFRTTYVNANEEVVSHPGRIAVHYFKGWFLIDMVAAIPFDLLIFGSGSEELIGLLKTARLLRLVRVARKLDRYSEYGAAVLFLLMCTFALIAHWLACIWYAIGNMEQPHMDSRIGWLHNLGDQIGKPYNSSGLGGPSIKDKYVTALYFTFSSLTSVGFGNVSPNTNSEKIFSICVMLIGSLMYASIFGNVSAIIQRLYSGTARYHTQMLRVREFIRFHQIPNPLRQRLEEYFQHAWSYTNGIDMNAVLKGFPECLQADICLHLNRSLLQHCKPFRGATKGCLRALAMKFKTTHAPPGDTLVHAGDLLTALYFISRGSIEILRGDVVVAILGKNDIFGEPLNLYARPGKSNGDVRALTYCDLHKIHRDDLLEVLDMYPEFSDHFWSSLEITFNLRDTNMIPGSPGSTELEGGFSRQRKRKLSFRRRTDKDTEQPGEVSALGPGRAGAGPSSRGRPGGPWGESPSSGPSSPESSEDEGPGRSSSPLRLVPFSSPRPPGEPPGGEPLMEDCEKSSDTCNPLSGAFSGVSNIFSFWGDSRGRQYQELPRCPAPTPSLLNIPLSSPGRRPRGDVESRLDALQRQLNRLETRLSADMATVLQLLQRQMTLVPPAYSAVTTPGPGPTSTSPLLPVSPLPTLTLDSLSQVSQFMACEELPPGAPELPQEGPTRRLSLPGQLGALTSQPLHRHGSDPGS
Voltage-gated inwardly rectifying potassium channel KCNH2, sequence (Q12809 whole entry): as the sequence (Q12809 whole entry, the tested form may be a part) above

| SMILES | inhibition [1] | IC50 [2] | other results |
| --- | --- | --- | --- |
| O=C(C1CC1)N1CCN(CCCCOc2ccc(N3C(=O)S/C(=C\c4ccc(Oc5ccc(Cl)cc5)cc4)C3=O)cc2)CC1 | 17% | – | – |
| O=C(C1CC1)N1CCN(CCCCOc2ccc(N3C(=O)S/C(=C\c4ccc(Oc5ccc([N+](=O)[O-])cc5)cc4)C3=O)cc2)CC1 | 21.7% | – | – |
| O=C1S/C(=C\c2ccc(Oc3ccc(F)cc3)cc2)C(=O)N1c1ccc(OCCCN2CCN(CC3CC3)CC2)cc1 | 88.8% | 1.4 µM | – |
| CS(=O)(=O)N1CCN(CCCCOc2ccc(N3C(=O)S/C(=C\c4ccc(Oc5ccc(Cl)cc5)cc4)C3=O)cc2)CC1 | 0.8% | – | – |
| O=C1S/C(=C\c2ccc(Oc3ccc(Br)cc3)cc2)C(=O)N1c1ccc(OCCCCN2CCN(CC3CC3)CC2)cc1 | 60.8% | 7.9 µM | inhibition at 100 µM [3]: 66.5%; selectivity ratio [4]: 3.5; IC50 [5]: 27.5 µM |
| COCCCN1CCN(CCCCOc2ccc(N3C(=O)S/C(=C\c4ccc(Oc5ccc(Cl)cc5)cc4)C3=O)cc2)CC1 | 1.6% | – | – |
| O=C1N/C(=N\c2ccc(O)cc2)S/C1=C\c1cc2ccccc2[nH]1 | – | – | IC50 [6]: 97.4 µM |
| O=C1S/C(=C\c2ccc(Oc3ccc([N+](=O)[O-])cc3)cc2)C(=O)N1c1ccc(OCCCCN2CCN(CC3CC3)CC2)cc1 | 85.6% | 1.5 µM | IC80 at 24 h [7]: > 6 µM; IC50 [8]: 3.41 µM; inhibition at 100 µM [3]: 61.2%; selectivity ratio [4]: 36.9; Activity [9]: Dose-dependent effect; IC50 [9]: > 6 µM; IC50 [5]: 55.3 µM |
| CS(=O)(=O)N1CCN(CCCCOc2ccc(N3C(=O)S/C(=C\c4ccc(Oc5ccc(F)cc5)cc4)C3=O)cc2)CC1 | 2.7% | – | – |
| COCCN1CCN(CCCCOc2ccc(N3C(=O)S/C(=C\c4ccc(Oc5ccc([N+](=O)[O-])cc5)cc4)C3=O)cc2)CC1 | 9.3% | – | – |
| O=C(C1CC1)N1CCN(CCCCOc2ccc(N3C(=O)S/C(=C\c4ccc(Oc5ccc(Br)cc5)cc4)C3=O)cc2)CC1 | 52.4% | 8.6 µM | inhibition at 100 µM [3]: 17.1% |
| CS(=O)(=O)N1CCN(CCCCOc2ccc(N3C(=O)S/C(=C\c4ccc(Oc5ccc([N+](=O)[O-])cc5)cc4)C3=O)cc2)CC1 | 0% | – | – |
| CS(=O)(=O)N1CCN(CCCCOc2ccc(N3C(=O)S/C(=C\c4ccc(Oc5ccc(Br)cc5)cc4)C3=O)cc2)CC1 | 3.3% | – | – |
